Data from ChEMBL document CHEMBL3860087, “New Broad-Spectrum Antibacterial Amphiphilic Aminoglycosides Active against Resistant Bacteria: From Neamine Derivatives to Smaller Neosamine Analogues” (J Med Chem, 2016).
Converted amounts (≈) assume the structure as drawn.

Experiments:
Pseudomonas aeruginosa [1] = test: Induction of inner membrane permeabilization of Pseudomonas aeruginosa ATCC 27853 at 5 uM after 15 mins by propidium iodide staining-based fluorescence assay relative to control; type: functional
Outline: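 P. aeruginosa ATCC 27853 from TSA colony, overnight in MHB-CA at 37 °C with shaking, diluted 100-fold and grown 4 h to mid-log (OD620 ~0.4–0.5). Suspension (OD600 0.05) with PI (3 mM stock diluted 10^3-fold) plus compound in HEPES (1–10 μM final). Fluorescence ex 540/em 610 nm at 25 °C after 15 min; normalized to CTAB 150 μM (100%) and imipenem (0%).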

Staphylococcus aureus [2] = test: Antibacterial activity against Staphylococcus aureus ATCC 25923 by microdilution method; type: functional
Outline: (§1)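 Broth microdilution per CLSI in cation-adjusted Mueller–Hinton broth. Strains were grown overnight at 37 °C on trypticase soy agar, and a fresh culture was used. Starting inoculum was 10^6 cells.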

Staphylococcus aureus [3] = test: Antibacterial activity against NorA expressing Staphylococcus aureus 1 by microdilution method
Staphylococcus aureus [4] = test: Antibacterial activity against healthcare-acquired methicillin-resistant Staphylococcus aureus ATCC 33592 by microdilution method; type: functional; outline: as §1
Pseudomonas aeruginosa [5] = test: Antibacterial activity against Pseudomonas aeruginosa ATCC 27853 by microdilution method; type: functional
Outline: (§2)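 Strains grown overnight at 37 °C on trypticase soy agar; MIC by broth microdilution from fresh culture in cation-adjusted Mueller–Hinton broth, starting inoculum 10^6 cells, following CLSI recommendations.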

Pseudomonas aeruginosa [6] = test: Antibacterial activity against AAC6'-2A expressing Pseudomonas aeruginosa F03 by microdilution method; type: functional; outline: as §2
Pseudomonas aeruginosa [7] = test: Antibacterial activity against MexXY expressing Pseudomonas aeruginosa PA22 by microdilution method; type: functional; outline: as §2
Pseudomonas aeruginosa [8] = test: Antibacterial activity against triABC deficient Pseudomonas aeruginosa PA406 by microdilution method; type: functional; outline: as §2
Acinetobacter lwoffii [9] = test: Antibacterial activity against Acinetobacter lwoffii ATCC 17925 by microdilution method; type: functional; outline: as §2
Acinetobacter lwoffii [10] = test: Antibacterial activity against APH3'-VIA expressing Acinetobacter lwoffii AI.88-483 by microdilution method; type: functional; outline: as §2
Escherichia coli [11] = test: Antibacterial activity against AAC6'-IB expressing Escherichia coli PAZ505H8101 by microdilution method; type: functional; outline: as §2
Escherichia coli [12] = test: Antibacterial activity against ANT2''-IA expressing Escherichia coli L8058.1 by microdilution method; type: functional; outline: as §2
Klebsiella pneumoniae = test: Antibacterial activity against Klebsiella pneumoniae ATCC 700603 by microdilution method; type: functional; outline: as §2
[13] = (§3) Cytotoxicity against mouse J774 cells assessed as cell viability at 10 uM after 24 hrs by MTT assay relative to control; type: toxicity, cell-based; conditions: J774 cells, read-out: Activity
Outline: (§4)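 Murine J774 macrophages exposed 24 h to 10 or 30 μM compound, then 1 h with 0.2 mg/mL MTT; reaction stopped with DMSO, OD read at 570 nm as metabolic-activity viability. Number of independent experiments given per value.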

[14] = (§5) Cytotoxicity against mouse J774 cells assessed as cell viability at 30 uM after 24 hrs by MTT assay relative to control; type: toxicity, cell-based; conditions: J774 cells, read-out: Activity; outline: as §4
Escherichia coli [15] = test: microbe, parasite or virus in culture; conditions: ATCC 25922
Pseudomonas aeruginosa [16] = test: Ratio of MIC for Pseudomonas aeruginosa ATCC 27853 after 9 serial passages to MIC for Pseudomonas aeruginosa ATCC 27853 prior to serial passages; type: functional
Pseudomonas aeruginosa [17] = test: Induction of inner membrane permeabilization of Pseudomonas aeruginosa ATCC 27853 at 150 uM after 15 mins by propidium iodide staining-based fluorescence assay relative to control; type: functional
Pseudomonas aeruginosa [18] = test: Ratio of MIC for Pseudomonas aeruginosa ATCC 27853 after 4 serial passages to MIC for Pseudomonas aeruginosa ATCC 27853 prior to serial passages; type: functional
Mus musculus [19] = species: Mus musculus; test: as §3; type: toxicity, cell-based; conditions: j774, 24 h, 10 µM; outline: as §4
Mus musculus [20] = species: Mus musculus; test: as §5; type: toxicity, cell-based; conditions: j774, 24 h, 30 µM; outline: as §4
Pseudomonas aeruginosa [21] = test: Induction of inner membrane permeabilization of Pseudomonas aeruginosa ATCC 27853 after 15 mins by propidium iodide staining-based fluorescence assay; type: functional
Outline: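 Mid-log P. aeruginosa (OD620 ~0.4–0.5, grown in CA-MHB at 37 °C, 130 rpm) was adjusted to OD600 0.05. A 3 mM propidium iodide stock was diluted 10^3-fold in the suspension. Compounds in HEPES were added at final 1–10 μM. Fluorescence (ex 540/em 610 nm) was read at 25 °C after 15 min stabilization. Values were normalized to 150 μM CTAB (100%) and imipenem (0%).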

Compound	MIC (Staphylococcus aureus [2]) [µg/mL]	MIC (Staphylococcus aureus [3]) [µg/mL]	MIC (Staphylococcus aureus [4]) [µg/mL]	MIC (Pseudomonas aeruginosa [5]) [µg/mL]	MIC (Pseudomonas aeruginosa [6]) [µg/mL]	MIC (Pseudomonas aeruginosa [7]) [µg/mL]	MIC (Pseudomonas aeruginosa [8]) [µg/mL]	MIC (Acinetobacter lwoffii [9]) [µg/mL]	MIC (Acinetobacter lwoffii [10]) [µg/mL]	MIC (Escherichia coli [11]) [µg/mL]	MIC (Escherichia coli [12]) [µg/mL]	MIC (Klebsiella pneumoniae) [µg/mL]	viability at 24 h, 10 µM [13] [%]	viability at 24 h, 30 µM [14] [%]	MIC (Escherichia coli [15]) [µg/mL]	other results
CCCCCCCCCO[C@@H]1[C@@H](N)[C@@H](OCC(O)CNCCCN)O[C@H](CN)[C@H]1OCCCCCCCCC (mixture of isomers)	2	2	2	8	8	8	4	2	8	4	8	32	101	71.6	8	Activity (Pseudomonas aeruginosa [1]): 25%
CCCCCCCCCO[C@@H]1[C@@H](N)[C@@H](O[C@H]2[C@H](O)[C@@H](O)[C@H](N)C[C@@H]2N)O[C@H](CN)[C@H]1OCCCCCCCCC	4 (≈ 6.96 µM)	2 (≈ 3.48 µM)	4 (≈ 6.96 µM)	8 to 16 (≈ 13.9 to 27.8 µM)	8 to 16 (≈ 13.9 to 27.8 µM)	8 to 16 (≈ 13.9 to 27.8 µM)	8 to 16 (≈ 13.9 to 27.8 µM)	2 to 4 (≈ 3.48 to 6.96 µM)	32 (≈ 55.7 µM)	2 to 4 (≈ 3.48 to 6.96 µM)	4 to 8 (≈ 6.96 to 13.9 µM)	16 to 32 (≈ 27.8 to 55.7 µM)	82.7	48.6	4 to 8 (≈ 6.96 to 13.9 µM)	Activity (Pseudomonas aeruginosa [1]): 25%
NC[C@H]1O[C@H](O[C@H]2[C@H](O)[C@@H](O)[C@H](N)C[C@@H]2N)[C@H](N)[C@@H](OCCCc2ccc3ccccc3c2)[C@@H]1OCCCc1ccc2ccccc2c1	2 to 4 (≈ 3.04 to 6.07 µM)	0.5 to 1 (≈ 0.759 to 1.52 µM)	1 to 2 (≈ 1.52 to 3.04 µM)	4 (≈ 6.07 µM)	8 (≈ 12.1 µM)	16 (≈ 24.3 µM)	4 (≈ 6.07 µM)	2 to 4 (≈ 3.04 to 6.07 µM)	32 to 64 (≈ 48.6 to 97.1 µM)	2 (≈ 3.04 µM)	4 to 8 (≈ 6.07 to 12.1 µM)	64 (≈ 97.1 µM)	87.7	66.9	16 to 32 (≈ 24.3 to 48.6 µM)	Ratio (Pseudomonas aeruginosa [16]): 15
Hexadecyltrimethylammonium bromide	–	–	–	–	–	–	–	–	–	–	–	–	–	–	–	Activity (Pseudomonas aeruginosa [17]): 100%
O=C(O)c1cn(C2CC2)c2cc(N3CCNCC3)c(F)cc2c1=O [CIPROFLOXACIN]	–	–	–	–	–	–	–	–	–	–	–	–	–	–	–	Ratio (Pseudomonas aeruginosa [18]): 15
GENTAMICIN	–	–	–	–	–	–	–	–	–	–	–	–	–	–	–	Activity (Mus musculus [19]): 88.2%; Activity (Mus musculus [20]): 74.2%
NC[C@H]1O[C@H](O[C@H]2[C@H](O)[C@@H](OCc3ccc4ccccc4c3)[C@H](N)C[C@@H]2N)[C@H](N)[C@@H](OCc2ccc3ccccc3c2)[C@@H]1O	8 (≈ 13.3 µM)	4 to 8 (≈ 6.64 to 13.3 µM)	8 to 16 (≈ 13.3 to 26.5 µM)	64 to 128 (≈ 106 to 212 µM)	64 to 128 (≈ 106 to 212 µM)	> 128	2 to 4 (≈ 3.32 to 6.64 µM)	4 to 8 (≈ 6.64 to 13.3 µM)	128 (≈ 212 µM)	32 (≈ 53.1 µM)	64 to 128 (≈ 106 to 212 µM)	128 (≈ 212 µM)	86	75.9	32 to 64 (≈ 53.1 to 106 µM)	–
C[C@@H](O)[C@H]1C(=O)N2C(C(=O)O)=C(SCCNC=N)C[C@H]12 [IMIPENEM ANHYDROUS]	–	–	–	–	–	–	–	–	–	–	–	–	–	–	–	Activity (Pseudomonas aeruginosa [21]): 0%
C=CCO[C@H]1O[C@H](CN)[C@@H](O)[C@H](O)[C@H]1N	> 128	> 128	> 128	> 128	> 128	> 128	> 128	> 128	> 128	> 128	> 128	> 128	82.2	82.1	> 128	–
C=CCO[C@H]1O[C@H](CN)[C@@H](OCCCCCCCCC)[C@H](OCCCCCCCCC)[C@H]1N	4 (≈ 8.5 µM)	4 (≈ 8.5 µM)	4 (≈ 8.5 µM)	> 128	> 128	> 128	> 128	4 to 8 (≈ 8.5 to 17 µM)	32 (≈ 68 µM)	> 128	> 128	128 (≈ 272 µM)	91.4	6.6	32 to 64 (≈ 68 to 136 µM)	–
NCC[C@H](O)C(=O)N[C@@H]1C[C@H](N)[C@@H](O[C@H]2O[C@H](CN)[C@@H](O)[C@H](O)[C@H]2O)[C@H](O)[C@H]1O[C@H]1O[C@H](CO)[C@@H](O)[C@H](N)[C@H]1O [AMIKACIN]	4 (≈ 6.83 µM)	2 (≈ 3.42 µM)	8 to 16 (≈ 13.7 to 27.3 µM)	2 to 4 (≈ 3.42 to 6.83 µM)	8 (≈ 13.7 µM)	8 (≈ 13.7 µM)	1 (≈ 1.71 µM)	< 0.25	128 (≈ 219 µM)	64 (≈ 109 µM)	2 (≈ 3.42 µM)	1 (≈ 1.71 µM)	81.2	92	4 (≈ 6.83 µM)	–
